Source: PubChem BioAssay AID449761 (Broad Institute, 2010)
Results filed as inconclusive are left out. Calls of active or inactive are those of the source.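 The calls were made as follows: active = compounds raising caspase signal with fitted AC50 no more than tenfold above the top tested dose; inconclusive = flat curve at 30 to 70% activity, or unusable fit; inactive = the rest.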

System: MEF WT non-primed, caspase-Glo luminescence, 3 h
Assay: caspase activation in non-primed cells, dose response, counter-screen for Bcl2-A1 inhibitor project, cell-based, caspase-Glo luminescence, 3 h (AID 449761)
Summary of the method: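 Assay system: Non-primed wild-type MEF cells; Quantity: 2500 cells per well; Doses: 100 nL compound added per well by pin transfer; Medium: RPMI-1640 plus 10% FBS; Detection: CaspaseGlo luminescence; Timing: 3 h compound at 37 °C, 1 h reagent at RT.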

Q: With `N#C/C(=C\c1ccc(OCc2ccccc2)cc1)C(=O)Nc1nc2c(s1)CCN(Cc1ccccc1)C2` as the compound, how does the AC50 read?
A: Its AC50 is > 35 µM (inactive).

Q: Which AC50 does the source give for `CN1C2CCC1/C(=C/c1ccccn1)C(=O)/C2=C\c1ccccn1` here?
A: Its AC50 is > 35 µM (inactive).

Q: Which AC50 does the source give for `COc1cc(CN2CCN(c3cc(C)ccc3C)CC2)ccc1O` here?
A: Its AC50 is > 35 µM (inactive).

Q: Which AC50 does the source give for `COc1ccc(S(=O)(=O)N2CC(O)CC2C(=O)OCC(=O)Nc2ccc(Cl)cn2)cc1` (stereo unspecified) here?
A: Its AC50 is > 35 µM (inactive).

Q: How did the AC50 turn out when `CC(=O)Nc1ncnc2c1c(-c1ccc(Cl)cc1)nn2C(C)(C)C` was run?
A: The AC50 was > 35 µM (inactive).

Q: With `COc1ccccc1-c1cc(C(F)(F)F)nc(S(=O)(=O)CCCC(=O)N2CCOCC2)n1` as the compound, how does the AC50 read?
A: Its AC50 is 8.99 µM.

Q: For `Clc1ccccc1CN(Cc1ccccc1)c1ncnc2nc[nH]c12`, which AC50 is on record?
A: The AC50 was > 35 µM (inactive).

Q: Which AC50 does the source give for `Cc1occc1-c1nnc(SCC(=O)NCCc2ccccc2)n1Cc1ccccc1` here?
A: Its AC50 is > 35 µM (inactive).

Q: With `CC(C)c1cccc(-c2ccc3c(c2)S(=O)(=O)c2cccc(C(=O)NC4CCCC4)c2C3=O)c1` as the compound, how does the AC50 read?
A: Its AC50 is > 35 µM (inactive).

Q: Which AC50 does the source give for `CCOC(=O)C(C(=O)OCC)c1cc(Br)c2noc3c2c1C(=O)c1ccccc1-3` here?
A: Its AC50 is 8.67 µM.

Q: For `Cc1cc(=O)[nH]c(SCC(=O)Nc2ccc(Br)cc2)c1C#N`, which AC50 is on record?
A: Its AC50 is > 35 µM (inactive).

Q: How did the AC50 turn out when `CC1CCc2c(sc3nc(C(C)(C)C)nc(N4CCN(C(=O)CCl)CC4)c23)C1` (stereo unspecified) was run?
A: The AC50 was 13 µM.

Q: Which AC50 does the source give for `CCOc1cc(/C=C2/C(=N)N3C=CSC3=NC2=O)ccc1OCCCOc1ccccc1C` here?
A: Its AC50 is 8.09 µM.

Q: `CCS(=O)(=O)c1ncc(Cl)c(C(=O)Nc2ccc(S(=O)(=O)N3CCC(C)CC3)cc2)n1` was tested. Which AC50 did it give?
A: The AC50 was > 35 µM (inactive).

Q: For `COC(=O)c1ccc2c(c1)C(C)(C)C(/C=C/c1ccc(O)cc1)=[N+]2C`, which AC50 is on record?
A: The AC50 was 14.2 µM.

Q: For `C/C1=C\[C@@H](C)C/C=C/[C@H]2[C@@H]3O[C@]3(C)[C@@H](C)[C@H]3[C@H](Cc4c[nH]c5ccccc45)NC(=O)[C@]32C(=O)/C=C/C(=O)[C@@H]1O`, which AC50 is on record?
A: The AC50 was 8.71 µM.
